Active and inactive are the calls of the source. No cut-off for these calls is given here.
Tests used:
PC-3 [1] = test: Downregulation of HDAC6 protein expression in human PC3 cells at 1 to 2 uM after 24 hrs by Western blot method; assay type: functional, cell-based
Method in brief: (§1)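 MV4-11 (1,500,000/well) or PC-3 (300,000/well) grown 12 h, then treated 24 h at 1 and 2 μM, with 5 μM SAHA as reference. RIPA lysis, sonication and centrifugation, BCA normalization. NuPAGE 4–12% Bis-Tris gel in MES, transfer, primary antibodies 1/1000 overnight at 4 °C. Actin as loading control.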

Histone deacetylase 1 [2] = target: T1, Histone deacetylase 1 (Homo sapiens, UniProt Q13547); conditions: 0.25 to 2 uM
T1 sequence (Q13547 whole entry): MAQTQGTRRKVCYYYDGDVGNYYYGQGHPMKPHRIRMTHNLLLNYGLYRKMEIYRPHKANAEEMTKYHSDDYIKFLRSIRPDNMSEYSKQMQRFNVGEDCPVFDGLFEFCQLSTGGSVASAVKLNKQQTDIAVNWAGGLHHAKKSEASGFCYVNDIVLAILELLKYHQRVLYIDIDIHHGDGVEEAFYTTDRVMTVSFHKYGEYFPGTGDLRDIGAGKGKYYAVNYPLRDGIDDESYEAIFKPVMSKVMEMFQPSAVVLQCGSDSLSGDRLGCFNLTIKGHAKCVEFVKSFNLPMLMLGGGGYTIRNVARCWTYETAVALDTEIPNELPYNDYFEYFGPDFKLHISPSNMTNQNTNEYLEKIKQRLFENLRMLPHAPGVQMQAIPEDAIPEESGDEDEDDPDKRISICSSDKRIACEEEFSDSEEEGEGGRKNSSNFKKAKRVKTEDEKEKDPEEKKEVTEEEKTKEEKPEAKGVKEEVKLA

MV4-11 [3] = test: Induction of apoptosis in human MV4-11 cells assessed as increase in cleaved PARP level at 1 to 2 uM after 24 hrs by Western blot method; assay type: functional, cell-based; method in brief: as §1
[4] = target: Histone deacetylase 3 (Homo sapiens) (UniProt O15379); conditions: 0.25 to 2 uM
Sequence of Histone deacetylase 3 (Homo sapiens) (O15379 whole entry): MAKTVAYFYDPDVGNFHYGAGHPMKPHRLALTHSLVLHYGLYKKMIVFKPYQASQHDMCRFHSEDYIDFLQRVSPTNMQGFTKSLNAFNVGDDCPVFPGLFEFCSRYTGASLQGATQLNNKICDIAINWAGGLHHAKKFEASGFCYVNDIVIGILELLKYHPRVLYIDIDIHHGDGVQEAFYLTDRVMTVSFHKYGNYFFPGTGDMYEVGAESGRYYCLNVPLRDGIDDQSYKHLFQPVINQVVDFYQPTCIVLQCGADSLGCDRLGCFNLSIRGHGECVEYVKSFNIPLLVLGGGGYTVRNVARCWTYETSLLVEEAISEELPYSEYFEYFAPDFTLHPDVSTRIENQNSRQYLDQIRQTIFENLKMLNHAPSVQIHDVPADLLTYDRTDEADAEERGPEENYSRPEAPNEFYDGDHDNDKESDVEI

Histone deacetylase 2 [5] = target: T2, Histone deacetylase 2 (Homo sapiens, UniProt Q92769); test: Inhibition of full length recombinant human C-terminal FLAG/His-tagged HDAC2 expressed in baculovirus expression system using Boc-Lys(acetyl)-AMC as substrate preincubated for 1 hr followed by substrate addition measured after 2 hrs by fluorescence assay
T2 sequence (Q92769 whole entry): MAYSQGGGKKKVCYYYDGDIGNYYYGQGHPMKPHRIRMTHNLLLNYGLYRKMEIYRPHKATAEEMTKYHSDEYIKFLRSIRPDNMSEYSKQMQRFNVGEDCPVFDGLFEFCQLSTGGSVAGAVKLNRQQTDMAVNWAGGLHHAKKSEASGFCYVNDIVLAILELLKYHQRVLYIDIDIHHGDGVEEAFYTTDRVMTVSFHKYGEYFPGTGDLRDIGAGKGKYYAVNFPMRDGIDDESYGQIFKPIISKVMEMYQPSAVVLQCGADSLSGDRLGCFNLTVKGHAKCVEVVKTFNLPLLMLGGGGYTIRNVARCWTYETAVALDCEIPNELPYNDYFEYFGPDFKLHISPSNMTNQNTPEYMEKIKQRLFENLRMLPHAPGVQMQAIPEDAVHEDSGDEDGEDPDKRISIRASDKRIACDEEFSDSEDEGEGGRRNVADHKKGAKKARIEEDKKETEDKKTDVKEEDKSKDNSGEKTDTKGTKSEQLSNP
Method in brief: (§2)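 Recombinant HDAC incubated with serial compound dilutions at 30 °C for 1 h. Reaction run 2 h at 30 °C, stopped with developer containing trypsin and TSA. Fluorescence read after 30 min at 360/460 nm. Inhibition relative to control wells; IC50 from variable-slope fit.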

[6] = target: Histone deacetylase 3/Nuclear receptor corepressor 2 (HDAC3/NCoR2) (Homo sapiens, UniProt O15379); test: Inhibition of full length recombinant human C-terminal His-tagged HDAC3/N-terminal GST-tagged NCOR2 co-expressed in baculovirus expression system using Boc-Lys(acetyl)-AMC as substrate preincubated for 1 hr followed by substrate addition measured after 2 hrs by fluorescence assay; method in brief: as §2
Sequence of Histone deacetylase 3/Nuclear receptor corepressor 2 (HDAC3/NCoR2) (O15379 whole entry): as the sequence (O15379 whole entry) above
Sequence of Histone deacetylase 3/Nuclear receptor corepressor 2 (HDAC3/NCoR2) (Q9Y618 whole entry, further chain): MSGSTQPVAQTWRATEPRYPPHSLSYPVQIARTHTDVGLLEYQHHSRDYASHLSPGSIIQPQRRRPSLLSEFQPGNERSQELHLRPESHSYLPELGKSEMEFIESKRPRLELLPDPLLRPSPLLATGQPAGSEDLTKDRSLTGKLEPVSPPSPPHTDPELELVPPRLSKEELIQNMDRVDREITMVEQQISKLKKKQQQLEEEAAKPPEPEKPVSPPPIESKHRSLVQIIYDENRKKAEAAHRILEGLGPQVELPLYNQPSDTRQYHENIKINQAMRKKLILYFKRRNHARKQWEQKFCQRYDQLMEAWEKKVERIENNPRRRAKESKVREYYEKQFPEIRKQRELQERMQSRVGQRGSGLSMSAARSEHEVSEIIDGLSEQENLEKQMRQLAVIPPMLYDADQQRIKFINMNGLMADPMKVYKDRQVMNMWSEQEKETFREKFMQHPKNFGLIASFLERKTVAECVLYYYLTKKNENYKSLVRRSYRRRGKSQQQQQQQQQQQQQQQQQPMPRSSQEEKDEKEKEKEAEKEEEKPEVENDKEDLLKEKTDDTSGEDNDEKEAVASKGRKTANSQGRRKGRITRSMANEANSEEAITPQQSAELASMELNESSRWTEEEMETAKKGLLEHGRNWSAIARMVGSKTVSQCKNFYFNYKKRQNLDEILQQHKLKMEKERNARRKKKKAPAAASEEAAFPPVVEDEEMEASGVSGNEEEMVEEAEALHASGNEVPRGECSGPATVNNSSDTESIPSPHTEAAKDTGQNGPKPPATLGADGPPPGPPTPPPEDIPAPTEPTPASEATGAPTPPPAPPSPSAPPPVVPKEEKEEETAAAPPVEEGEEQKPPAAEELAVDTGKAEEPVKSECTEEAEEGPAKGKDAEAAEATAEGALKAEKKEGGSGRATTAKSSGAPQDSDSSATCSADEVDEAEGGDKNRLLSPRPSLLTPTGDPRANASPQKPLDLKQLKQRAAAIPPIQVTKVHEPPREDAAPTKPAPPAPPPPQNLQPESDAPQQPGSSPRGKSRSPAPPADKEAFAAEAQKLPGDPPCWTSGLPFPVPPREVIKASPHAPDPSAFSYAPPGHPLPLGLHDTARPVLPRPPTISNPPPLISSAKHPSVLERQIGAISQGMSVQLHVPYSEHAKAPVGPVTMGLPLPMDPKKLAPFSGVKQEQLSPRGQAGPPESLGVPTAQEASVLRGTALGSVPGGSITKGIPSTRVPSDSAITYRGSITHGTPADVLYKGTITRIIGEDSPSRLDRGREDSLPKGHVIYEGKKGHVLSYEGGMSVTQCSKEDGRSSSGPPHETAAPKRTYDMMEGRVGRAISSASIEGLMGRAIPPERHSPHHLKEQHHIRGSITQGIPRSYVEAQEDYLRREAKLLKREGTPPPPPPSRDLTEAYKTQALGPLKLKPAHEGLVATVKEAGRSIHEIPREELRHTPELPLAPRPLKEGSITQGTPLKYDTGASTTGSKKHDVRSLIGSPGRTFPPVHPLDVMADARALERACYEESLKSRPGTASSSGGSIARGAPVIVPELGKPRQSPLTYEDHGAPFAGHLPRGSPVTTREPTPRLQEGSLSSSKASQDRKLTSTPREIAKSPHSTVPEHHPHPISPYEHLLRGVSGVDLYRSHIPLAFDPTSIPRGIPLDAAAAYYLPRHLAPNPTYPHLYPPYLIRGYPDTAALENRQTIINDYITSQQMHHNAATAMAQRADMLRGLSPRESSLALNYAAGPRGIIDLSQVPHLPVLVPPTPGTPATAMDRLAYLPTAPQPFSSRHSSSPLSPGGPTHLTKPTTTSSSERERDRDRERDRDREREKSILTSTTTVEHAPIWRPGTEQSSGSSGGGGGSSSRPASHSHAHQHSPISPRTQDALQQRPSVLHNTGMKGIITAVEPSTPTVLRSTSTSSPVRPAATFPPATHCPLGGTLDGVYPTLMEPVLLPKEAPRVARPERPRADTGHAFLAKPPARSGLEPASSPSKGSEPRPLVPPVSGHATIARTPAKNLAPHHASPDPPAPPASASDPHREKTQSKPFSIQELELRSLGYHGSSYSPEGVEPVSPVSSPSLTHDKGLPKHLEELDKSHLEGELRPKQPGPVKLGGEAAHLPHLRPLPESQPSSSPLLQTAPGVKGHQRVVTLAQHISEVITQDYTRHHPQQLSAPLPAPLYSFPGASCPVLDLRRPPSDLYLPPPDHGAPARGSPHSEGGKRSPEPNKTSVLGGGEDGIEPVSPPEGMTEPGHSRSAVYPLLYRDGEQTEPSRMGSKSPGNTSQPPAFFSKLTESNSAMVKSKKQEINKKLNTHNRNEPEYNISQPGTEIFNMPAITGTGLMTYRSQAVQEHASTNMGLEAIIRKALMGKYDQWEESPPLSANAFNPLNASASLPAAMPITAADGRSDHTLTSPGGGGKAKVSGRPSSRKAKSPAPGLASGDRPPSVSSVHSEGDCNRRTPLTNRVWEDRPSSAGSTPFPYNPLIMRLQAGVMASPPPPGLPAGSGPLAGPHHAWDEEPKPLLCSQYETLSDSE

[7] = target: Histone deacetylase 3 (Homo sapiens) (UniProt O15379); conditions: 0.25 to 2 uM; remark: listed apart in the source
[8] = target: T3, Protein deacetylase HDAC6 (Homo sapiens, UniProt Q9UBN7); test: Inhibition of HDAC6 (unknown origin) using Boc-Lys(acetyl)-AMC as substrate preincubated for 1 hr followed by substrate addition measured after 2 hrs by fluorescence assay; method in brief: as §2
T3 sequence (Q9UBN7 whole entry): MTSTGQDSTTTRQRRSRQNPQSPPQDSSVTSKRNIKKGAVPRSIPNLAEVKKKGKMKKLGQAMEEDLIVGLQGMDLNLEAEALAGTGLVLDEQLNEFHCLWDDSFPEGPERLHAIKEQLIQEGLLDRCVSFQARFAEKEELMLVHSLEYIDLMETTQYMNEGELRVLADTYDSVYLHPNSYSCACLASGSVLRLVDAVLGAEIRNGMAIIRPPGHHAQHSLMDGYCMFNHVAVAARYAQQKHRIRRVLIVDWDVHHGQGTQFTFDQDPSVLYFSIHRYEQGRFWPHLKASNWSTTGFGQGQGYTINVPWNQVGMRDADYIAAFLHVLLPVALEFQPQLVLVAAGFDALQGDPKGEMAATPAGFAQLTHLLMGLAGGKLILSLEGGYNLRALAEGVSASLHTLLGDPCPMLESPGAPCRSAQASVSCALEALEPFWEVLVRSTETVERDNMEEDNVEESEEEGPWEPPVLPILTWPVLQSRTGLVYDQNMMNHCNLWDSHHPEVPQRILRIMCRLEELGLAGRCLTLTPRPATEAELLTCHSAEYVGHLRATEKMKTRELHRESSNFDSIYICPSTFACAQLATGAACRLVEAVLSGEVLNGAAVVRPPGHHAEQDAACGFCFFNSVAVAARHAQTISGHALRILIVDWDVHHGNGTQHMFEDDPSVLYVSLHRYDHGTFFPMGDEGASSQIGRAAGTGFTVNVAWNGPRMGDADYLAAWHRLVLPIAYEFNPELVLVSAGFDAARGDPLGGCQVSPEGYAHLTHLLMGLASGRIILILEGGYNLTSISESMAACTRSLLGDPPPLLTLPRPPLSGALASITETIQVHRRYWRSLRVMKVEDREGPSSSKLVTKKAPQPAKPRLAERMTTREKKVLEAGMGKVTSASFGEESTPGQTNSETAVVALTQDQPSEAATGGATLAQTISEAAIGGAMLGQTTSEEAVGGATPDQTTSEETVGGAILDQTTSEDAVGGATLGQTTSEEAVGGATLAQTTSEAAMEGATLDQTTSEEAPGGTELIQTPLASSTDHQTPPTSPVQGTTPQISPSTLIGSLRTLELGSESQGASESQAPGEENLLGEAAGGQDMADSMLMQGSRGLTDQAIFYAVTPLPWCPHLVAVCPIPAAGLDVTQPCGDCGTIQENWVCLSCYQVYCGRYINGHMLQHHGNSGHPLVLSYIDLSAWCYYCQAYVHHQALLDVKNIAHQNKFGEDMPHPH

Histone deacetylase 2 [9] = target: T2, Histone deacetylase 2; conditions: 0.25 to 2 uM
PC-3 [10] = test: Cell cycle arrest in human PC3 cells assessed as accumulation at G2/M phase up to 2 uM after 24 hrs by propidium iodide staining based flow cytometry; assay type: functional
PC-3 [11] = test: Antiproliferative activity against human PC3 cells assessed as cell viability at 2 uM after 48 hrs by CellTiter-Blue assay relative to control; assay type: functional, cell-based
Method in brief: (§3)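 MV4-11 and PC-3 cells treated with 10 or 2 μM (or 0 μM) and sampled at 24 and 48 h. Viable cells measured by CellTiter-Blue resorufin fluorescence, read as in the EC50 assay, which is proportional to viable cell number. Representative of n = 2 experiments.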

PC-3 [12] = test: Downregulation of HDAC1 protein expression in human PC3 cells at 1 to 2 uM after 24 hrs by Western blot method; assay type: functional, cell-based; method in brief: as §1
MV4-11 [13] = test: Induction of p53 degradation in human MV4-11 cells up to 500 nM after 6 hrs in presence of proteasome inhibitor bortezomib by Western blot analysis; assay type: functional, cell-based
MV4-11 [14] = test: Antiproliferative activity against human MV4-11 cells assessed as cell death at 2 to 10 uM after 24 to 48 hrs by CellTiter-Blue assay; assay type: functional, cell-based; method in brief: as §3
Histone deacetylase 1 [15] = target: T1, Histone deacetylase 1; test: Inhibition of full length recombinant human C-terminal FLAG/His-tagged HDAC1 expressed in baculovirus expression system using Boc-Lys(acetyl)-AMC as substrate preincubated for 1 hr followed by substrate addition measured after 2 hrs by fluorescence assay; method in brief: as §2

inhibition (Histone deacetylase 1 [2]): Active
inhibition [4]: Active
IC50 (Histone deacetylase 2 [5]): 0.028 µM
IC50 [6]: 0.00141 µM
inhibition [7]: Active
IC50 [8]: 50 to 100 µM
inhibition (Histone deacetylase 2 [9]): Active
IC50 (Histone deacetylase 1 [15]): 0.00954 µM
Structure (SMILES): CCCNNC(=O)c1ccc(NC(=O)[C@H](Cc2c[nH]c3ccccc23)NC(=O)c2ccc(OC)cc2)cc1
Activity (PC-3 [1]): inactive
Activity (MV4-11 [3]): Active
Activity (PC-3 [10]): Active
Activity (PC-3 [11]): inactive
Activity (PC-3 [12]): inactive
Activity (MV4-11 [13]): inactive
Activity (MV4-11 [14]): Active
